Source: PubChem
Compounds with a hit are over-represented: about 0.79% of the library has one in this group of screens.
Rin1-Abl PPI inh: inhibitors of Rin1-Abl protein binding, primary screen, biochemical, TR-FRET. Tyrosine-protein kinase ABL1 (Homo sapiens) + Ras and Rab interactor 1 (Homo sapiens), …. inhibition, % at 7.35 µM. 0.4% of 360,000 active. AID 588664, 2011; in the data active means inhibition above about 5%, passing the limit was not always enough
UCH37 DUB inh: inhibitors of human UCH37 deubiquitinase, primary screen, biochemical, Ub-AMC cleavage, fluorescence | AID 588478, 2011 | 0.33% of 330,000 active | inhibition, % (test concentration not listed) | purified proteasome/UCH37;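 active means mean inhibition over replicate wells above about 20%, limit read from the data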
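system = Proteasome-associated human UCH37 deubiquitinase | amount = 0.15 nM proteasome as dispensed | medium = pH 7.4 Tris-HCl (50 mM) with ovalbumin, ATP-MgCl2, DTT | incubation = 30 min preincubation with enzyme, 25 min cleavage at room temperature | detection = AMC fluorescence 355/460 nm | read-out basis = percent inhibition | controls = no-proteasome and no-compound wells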
PKA-R1A activ: activators of PKA-R1A holoenzyme, primary screen, biochemical, fluorescence polarization, Cy5-IP20, bovine R1A, mouse PKAc; 0.083% of 340,000 active; cAMP-dependent protein kinase type I-alpha regulatory subunit (Bos taurus) + …; AID 504707, 2011; activation, % at 11.4 µM; PKA-R1A dissociation; scaled: DMSO 0%, 113 µM cGMP 100%;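 active means percent activation above the mean of all tested compounds plus 3 SD, cut at about 19% in these data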;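 further: higher means more PKAc released from R1A so a rise in polarization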
PKA-R2B act: activators of PKA-R2B holoenzyme, primary screen, biochemical, fluorescence polarization, Cy5-IP20, human | PKA-R2B holoenzyme dissociation; R2B truncated from residue 108, S112A mutant; 0% DMSO only, 100% 113 µM cGMP | activation, % at 11.4 µM | 0.079% of 340,000 active | AID 504700, 2011;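 active means activation above a cutoff set at the mean over all compounds plus 3 SD, cut at about 18% in these data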;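 further: higher means more holoenzyme dissociation and a rise in polarization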
Target sequence (P31323 whole entry, looked up, other chains not shown, the tested form may be a part): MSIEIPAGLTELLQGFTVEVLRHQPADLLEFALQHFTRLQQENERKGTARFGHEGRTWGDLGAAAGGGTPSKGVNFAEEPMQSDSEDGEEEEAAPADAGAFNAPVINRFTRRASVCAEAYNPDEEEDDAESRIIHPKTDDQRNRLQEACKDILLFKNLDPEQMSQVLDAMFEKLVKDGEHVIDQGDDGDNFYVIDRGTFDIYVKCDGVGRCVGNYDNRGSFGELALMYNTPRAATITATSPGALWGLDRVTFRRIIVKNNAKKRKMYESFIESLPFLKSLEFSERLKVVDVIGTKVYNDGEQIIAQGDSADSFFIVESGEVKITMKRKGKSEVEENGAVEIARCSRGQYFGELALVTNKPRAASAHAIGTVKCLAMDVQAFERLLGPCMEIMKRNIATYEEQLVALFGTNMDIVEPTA
Rin1 Abl conf: Rin1-Abl binding inhibitor retest, confirmation, biochemical, TR-FRET | shares compounds with Rin1-Abl PPI inh | purified proteins | inhibition, % at 7.35 µM | 49% of 1,300 active | AID 602124, 2011
GFP quencher: GFP fluorescence inhibitors and quenchers, artefact control for Rin1-Abl interaction inhibitor project, biochemical. 8.5% of 1,300 active. inhibition, % at 6.75 µM. shares compounds with Rin1-Abl PPI inh. inhibitors/quenchers counterscreen;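 further: ABL1-eGFP fusion protein alone without its partner RIN1-SBP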
GFP quench DR: GFP fluorescence inhibitors and quenchers, dose response, artefact control for Rin1-Abl interaction inhibitor project, biochemical. shares compounds with Rin1-Abl PPI inh. GFP fluorescence interference/quenching counterscreen. IC50, µM. 230 tested, under 10 active. AID 602182, 2012; call rule not given here;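 further: ABL1-eGFP fusion protein alone without its RIN1 binding partner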
Large screens that a line does not name were inactive (follow-up assays come after a bar, where shown); ! = a repeat was not active. Unless noted, no stated cut-off is given here; in the data, active means inhibition above about 6.5%; inactive means the rest.

O=C(NC(=S)N1CCOCC1)c1ccccc1Cl	none
C=CCN(CC=C)C(=S)NC(=O)Cc1cccc2ccccc12	Rin1-Abl PPI inh 10 (no result: UCH37 DUB inh) | Rin1 Abl conf inactive | GFP quencher inactive
Cc1c(S(=O)(=O)N2CCN(C(=O)c3ccco3)CC2)c(=O)n(C)c(=O)n1C	Rin1-Abl PPI inh 8.2 | Rin1 Abl conf inactive | GFP quencher inactive
COCCCn1c(SCC(=O)Nc2ccc(C(C)=O)cc2)nc2ccccc2c1=O	Rin1-Abl PPI inh 10 | Rin1 Abl conf 7.4 | GFP quencher inactive
Cc1ccc(C2=NC(=O)/C(=C/c3cc(O)c(O)c(Br)c3)S2)cc1	Rin1-Abl PPI inh 8.5 | Rin1 Abl conf 15 | GFP quencher 41
CSc1ccc(S(=O)(=O)NCC(=O)OCC(=O)NCCc2ccccc2)cc1[N+](=O)[O-]	none
CCCNC(=O)C(Cc1cccc(C#N)c1)NC(=O)c1ccc(C#N)cc1 (stereo not given)	none
CCOC(=O)N1CCN(CCC(=O)Nc2ccc(C)c(Br)c2)CC1	Rin1-Abl PPI inh 5.6 | Rin1 Abl conf inactive | GFP quencher inactive
Cc1cccc(C(=O)N2CCCC(CCC(=O)N3CCN(c4ccccn4)CC3)C2)c1C (stereo not given)	Rin1-Abl PPI inh 12 | Rin1 Abl conf inactive | GFP quencher inactive
O=C(NCCCO)c1cc2c(cn1)[nH]c1ccccc12	none
O=c1/c(=C\c2cc([N+](=O)[O-])cc([N+](=O)[O-])c2O)sc2nc3ccccc3n12	none (no result: UCH37 DUB inh)
CCC(C)N1C(=O)N(C)C2NC(=O)NC21 (stereo not given)	none
CC12CC(=O)C3C(CCC4=CC(=O)CCC43C)C1CC=C2CC(=O)O (stereo not given)	none
COc1ccc(CCNC(=O)c2cc(-c3cc(Cl)ccc3O)n[nH]2)cc1OC	none
CCOC(=O)N1CCN(CCC(=O)Nc2cccc(Br)c2)CC1	Rin1-Abl PPI inh 6.2! | Rin1 Abl conf inactive | GFP quencher inactive
CN(C)Cc1cc(O)c(CN(C)C)cc1O	Rin1-Abl PPI inh 13 | Rin1 Abl conf inactive | GFP quencher inactive
Cc1cc(N/N=C/c2ccc(O)cc2O)nc(-n2nc(C)cc2C)n1	Rin1-Abl PPI inh 12 (no result: UCH37 DUB inh) | Rin1 Abl conf 10 | GFP quencher inactive
O=S(=O)(Cc1ccccc1)N1CCN(c2ncccn2)CC1	Rin1-Abl PPI inh 7.2 | Rin1 Abl conf inactive | GFP quencher inactive
CCOc1ccc2c(c1)OC(c1ccc(OC)cc1)(C(F)(F)F)NC2=O (stereo not given)	Rin1-Abl PPI inh 7.1 | Rin1 Abl conf inactive | GFP quencher inactive
CCOC(=O)CCCCC(=O)c1[nH]c(=O)[nH]c1CSc1nc2ccccc2[nH]1	Rin1-Abl PPI inh 84 | Rin1 Abl conf 88 | GFP quencher inactive | GFP quench DR inactive
O=C(CN1C(=O)CCSc2ccc(S(=O)(=O)N3CCOCC3)cc21)Nc1cccc(F)c1	Rin1-Abl PPI inh 16 | Rin1 Abl conf 15 | GFP quencher inactive
O=C(C1CCN(S(=O)(=O)Cc2ccccc2)CC1)N1CCN(c2ncccn2)CC1	none
C#CCOCCOCCOCCNc1nc(N2CCN(C(=O)CCCCCCCCCCNC(=O)Cn3cc(CCCCCN)nn3)CC2)nc(N2CCN(C(=O)CCCCCCCCCCNC(=O)Cn3cc(C[C@@H](C)O)nn3)CC2)n1	Rin1-Abl PPI inh 19 (no result: UCH37 DUB inh) | Rin1 Abl conf 12 | GFP quencher inactive
NC(=S)N/N=C/c1ccc2ccccc2c1	none (no result: UCH37 DUB inh)
Cc1ccc(NC(=O)COC(=O)Cc2c[nH]c3ccccc23)cc1F	Rin1-Abl PPI inh 10 | Rin1 Abl conf inactive | GFP quencher inactive
